According to ChEMBL document CHEMBL5260808, “Design of Phthalazinone Amide Histamine H1 Receptor Antagonists for Use in Rhinitis” (ACS Med Chem Lett, 2017):
The source made the active and inactive calls. The rule behind the calls is not given here.

Columns and labels:
[1] = target: T1, Histamine H1 receptor (Homo sapiens, UniProt P35367); experiment: Antagonist potency at human H1 receptor; conditions: read-out: pA2 (converted)
[2] = target: T1, Histamine H1 receptor; experiment: Antagonist activity against recombinant human H1 receptor expressed in CHO cells incubated for 30 mins by FLIPR analysis; format: cell-based
[3] = target: T2, Alpha-1A adrenergic receptor (Homo sapiens, UniProt P35348); experiment: Antagonist activity against recombinant human adrenergic alpha1A receptor expressed in Rat1 cells incubated for 30 mins by FLIPR analysis; format: cell-based
T2 sequence (P35348 whole entry): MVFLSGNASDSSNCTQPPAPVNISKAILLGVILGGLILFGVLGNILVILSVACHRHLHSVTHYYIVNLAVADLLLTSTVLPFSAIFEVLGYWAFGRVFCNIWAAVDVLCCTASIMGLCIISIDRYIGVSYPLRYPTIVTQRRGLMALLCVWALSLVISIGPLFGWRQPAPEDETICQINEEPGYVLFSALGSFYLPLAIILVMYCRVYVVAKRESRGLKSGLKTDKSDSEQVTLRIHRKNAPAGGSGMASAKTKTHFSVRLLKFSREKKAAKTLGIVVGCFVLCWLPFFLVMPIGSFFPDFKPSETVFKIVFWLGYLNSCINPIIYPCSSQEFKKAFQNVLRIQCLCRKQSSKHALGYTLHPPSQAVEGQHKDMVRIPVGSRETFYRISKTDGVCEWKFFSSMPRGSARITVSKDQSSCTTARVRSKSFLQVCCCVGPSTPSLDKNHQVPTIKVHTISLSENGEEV
Method in brief: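 Human α1A or α1B adrenoceptor in fibroblast cells. Plate-based calcium imaging.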

[4] = target: T3, Alpha-1B adrenergic receptor (Homo sapiens, UniProt P35368); experiment: Antagonist activity against recombinant human adrenergic alpha1B receptor expressed in CHO cells incubated for 30 mins by FLIPR analysis; format: cell-based
T3 sequence (P35368 whole entry): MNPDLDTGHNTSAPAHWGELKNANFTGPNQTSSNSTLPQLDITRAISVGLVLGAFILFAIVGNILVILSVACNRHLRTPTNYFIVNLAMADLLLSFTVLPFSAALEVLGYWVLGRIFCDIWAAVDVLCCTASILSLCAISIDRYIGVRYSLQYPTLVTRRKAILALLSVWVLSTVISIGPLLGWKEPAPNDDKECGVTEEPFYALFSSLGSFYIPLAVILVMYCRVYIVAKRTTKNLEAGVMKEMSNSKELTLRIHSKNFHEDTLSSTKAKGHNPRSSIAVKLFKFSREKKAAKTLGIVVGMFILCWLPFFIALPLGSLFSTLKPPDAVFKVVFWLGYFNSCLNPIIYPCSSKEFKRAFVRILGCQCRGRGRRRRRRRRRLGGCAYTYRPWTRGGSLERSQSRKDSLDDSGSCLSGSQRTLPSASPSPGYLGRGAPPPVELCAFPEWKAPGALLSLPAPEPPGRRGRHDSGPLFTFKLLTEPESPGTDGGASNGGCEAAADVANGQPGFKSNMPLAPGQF

[5] = Distribution coefficient, log D of compound in n-octanol and phosphate buffered saline at pH 7.4 by HPLC analysis; format: physicochemical
[6] = target: Voltage-gated inwardly rectifying potassium channel KCNH2 (Homo sapiens, UniProt Q12809); experiment: Displacement of [3H]dofetilide from human ERG expressed in CHO-K1 cell membrane measured after 45 mins by topcount scintillation counting method; format: toxicity, cell membranes
Voltage-gated inwardly rectifying potassium channel KCNH2, sequence (Q12809 whole entry): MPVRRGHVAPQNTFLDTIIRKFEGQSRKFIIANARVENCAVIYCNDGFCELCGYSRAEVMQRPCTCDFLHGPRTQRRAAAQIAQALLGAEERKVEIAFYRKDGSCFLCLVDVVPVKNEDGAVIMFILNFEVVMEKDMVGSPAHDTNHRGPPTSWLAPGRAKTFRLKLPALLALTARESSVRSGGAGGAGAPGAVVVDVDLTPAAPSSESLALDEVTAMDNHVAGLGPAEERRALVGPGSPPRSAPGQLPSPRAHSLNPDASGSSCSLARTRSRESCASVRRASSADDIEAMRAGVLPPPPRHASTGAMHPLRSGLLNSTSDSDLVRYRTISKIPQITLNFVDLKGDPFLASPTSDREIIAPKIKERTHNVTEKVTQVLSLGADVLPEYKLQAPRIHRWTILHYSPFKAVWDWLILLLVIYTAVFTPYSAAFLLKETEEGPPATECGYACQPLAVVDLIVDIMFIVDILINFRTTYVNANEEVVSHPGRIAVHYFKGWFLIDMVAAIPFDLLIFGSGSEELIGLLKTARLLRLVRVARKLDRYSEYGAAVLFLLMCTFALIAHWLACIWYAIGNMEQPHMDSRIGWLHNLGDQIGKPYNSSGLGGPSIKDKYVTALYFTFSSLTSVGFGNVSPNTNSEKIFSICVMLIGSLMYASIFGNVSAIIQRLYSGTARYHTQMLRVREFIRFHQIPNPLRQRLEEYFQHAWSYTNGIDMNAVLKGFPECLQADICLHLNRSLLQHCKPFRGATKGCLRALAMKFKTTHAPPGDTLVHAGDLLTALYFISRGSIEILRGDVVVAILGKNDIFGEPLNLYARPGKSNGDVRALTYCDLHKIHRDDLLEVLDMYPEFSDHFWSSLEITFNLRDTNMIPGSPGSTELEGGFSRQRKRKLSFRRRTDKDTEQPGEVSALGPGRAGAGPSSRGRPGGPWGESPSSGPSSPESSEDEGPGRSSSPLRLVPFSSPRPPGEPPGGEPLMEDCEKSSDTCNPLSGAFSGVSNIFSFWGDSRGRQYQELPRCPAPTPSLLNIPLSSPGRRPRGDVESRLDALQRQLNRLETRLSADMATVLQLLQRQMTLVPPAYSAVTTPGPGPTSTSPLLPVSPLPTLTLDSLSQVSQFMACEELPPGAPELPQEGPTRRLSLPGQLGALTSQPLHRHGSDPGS

[7] = test system: Cavia porcellus; experiment: Antihistamine activity against conscious unrestrained ovalbumin and aluminum hydroxide sensitized guinea pigs assessed as inhibition of histamine-induced nasal congestion by measuring time duration of action at 1 mg/ml, intranasal measured after 1 to 24 hrs; format: functional; conditions: time 1-24 hrs
Method in brief: (§1)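 Guinea pigs dosed intranasally with a 1 mg/mL solution (25 μL/nostril). Bilateral histamine challenge (15 or 10 mM, 25 μL/nostril, light isoflurane anesthesia) given 1 and 24 h after dosing. […] Comparison with vehicle-pretreated/histamine-challenged controls; mean ± SEM, n = 16–27 per group; p < 0.05.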

[8] = Elimination half life in Beagle dog at 2 mg/kg, po and 1 mg/kg, iv; format: ADME, organism-based, Canis lupus familiaris; conditions: in vivo, read-out: beta t1/2 (converted)
Method in brief: (§2)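 Male CD Sprague–Dawley rats and Beagle dogs. Solution in H2O–PEG200–DMSO (50:45:5), given iv at 1 mg/kg, and po at 3 mg/kg (rat) or 2 mg/kg (dog). Vss and elimination half-life derived after iv dosing.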

[9] = Elimination half life in CD Sprague-Dawley rat at 3 mg/kg, po and 1 mg/kg, iv; format: ADME, organism-based; conditions: in vivo, read-out: beta t1/2 (converted); method in brief: as §2
[10] = Volume of distribution at steady state in CD Sprague-Dawley rat at 3 mg/kg, po and 1 mg/kg, iv; format: ADME, organism-based; conditions: in vivo; method in brief: as §2
[11] = Volume of distribution at steady state in Beagle dog at 2 mg/kg, po and 1 mg/kg, iv; format: ADME, organism-based, Canis lupus familiaris; conditions: in vivo; method in brief: as §2
[12] = Drug uptake in rat brain at 1 mg/kg, iv bolus dose; format: ADME, organism-based; conditions: in vivo
Method in brief: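 Rats given a 1 mg/kg intravenous bolus. Brain and blood sampled at 5 min; brain–blood ratio and brain concentration determined, n = 3.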

[13] = Ratio of drug level in rat brain to blood at 1 mg/kg, iv bolus dose measured after 5 mins
[14] = Bioavailability in human; format: ADME, organism-based; conditions: in vivo
[15] = Drug metabolism in human hepatocytes assessed as metabolite formation at 10 uM measured after 3 hrs by LC-MS/MS analysis; format: ADME, cell-based, Hepatocyte
Method in brief: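 Cryopreserved human hepatocytes incubated with compound (10 μM initial) for 3 h. Metabolites detected and profiled by LC–MS/MS.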

[16] = Drug metabolism in monkey intestinal microsomes assessed as rate of metabolism; format: ADME, Macaca mulatta, Intestine; conditions: rhesus monkey
Method in brief: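 Intestinal microsomes from monkey; in vitro rate of metabolism given in mL/min/g.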

[17] = Drug metabolism in dog liver microsomes assessed as rate of metabolism; format: ADME, Canis lupus familiaris
[18] = Drug metabolism in human liver microsomes assessed as rate of metabolism; format: ADME
[19] = Drug metabolism in rat liver microsomes assessed as rate of metabolism; format: ADME
[20] = Drug metabolism in mouse liver microsomes assessed as rate of metabolism; format: ADME
[21] = Drug absorption into hepatic portal vein of CD Sprague-Dawley rat at 3 mg/kg, po; format: ADME, organism-based; conditions: read-out: Drug absorption
Method in brief: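 Male CD Sprague–Dawley rats dosed orally at 3 mg/kg. Absorption measured into the hepatic portal vein.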

[22] = Oral bioavailability in CD Sprague-Dawley rat at 300 mg/kg; format: ADME, organism-based; conditions: in vivo
Method in brief: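 Male CD Sprague–Dawley rats dosed orally at 300 mg/kg. Vehicle was H2O–PEG200–DMSO (50:45:5). Oral bioavailability determined from blood concentrations.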

[23] = Elimination in iv dosed dog urine; format: ADME, organism-based, Canis lupus familiaris; conditions: read-out: Drug excretion
Method in brief: (§3)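 Beagle dogs dosed iv at 1 mg/kg, or subcutaneously in one dog. Parent compound measured in urine.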

[24] = Elimination in sc dosed dog urine; format: ADME, organism-based, Canis lupus familiaris; conditions: read-out: Drug excretion; method in brief: as §3
[25] = test system: Cavia porcellus; experiment: Antihistamine activity against conscious unrestrained ovalbumin and aluminum hydroxide sensitized guinea pigs assessed as inhibition of histamine-induced nasal congestion at 1 mg/ml, intranasal measured after 1 to 24 hrs relative to control; format: functional, organism-based; conditions: time 1-24 hrs; method in brief: as §1
[26] = target: D(1A) dopamine receptor (Homo sapiens) (UniProt P21728); experiment: Inhibition of human dopamine D1 receptor at 1 uM relative to control
D(1A) dopamine receptor (Homo sapiens), sequence (P21728 whole entry): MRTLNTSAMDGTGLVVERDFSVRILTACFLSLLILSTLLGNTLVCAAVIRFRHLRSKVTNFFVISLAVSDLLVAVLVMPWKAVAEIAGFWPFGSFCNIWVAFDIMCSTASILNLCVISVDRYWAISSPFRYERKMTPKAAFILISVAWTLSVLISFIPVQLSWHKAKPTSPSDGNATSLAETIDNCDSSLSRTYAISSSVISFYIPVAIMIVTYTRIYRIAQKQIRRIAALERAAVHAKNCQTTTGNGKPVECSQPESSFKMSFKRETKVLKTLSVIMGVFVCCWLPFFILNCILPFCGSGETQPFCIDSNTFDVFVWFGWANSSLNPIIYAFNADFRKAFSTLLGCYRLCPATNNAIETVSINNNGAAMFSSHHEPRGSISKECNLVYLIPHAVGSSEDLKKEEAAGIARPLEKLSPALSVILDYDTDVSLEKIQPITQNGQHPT

[27] = target: D(2) dopamine receptor (Homo sapiens) (UniProt P14416); experiment: Inhibition of human dopamine D2S receptor at 1 uM relative to control
D(2) dopamine receptor (Homo sapiens), sequence (P14416 whole entry): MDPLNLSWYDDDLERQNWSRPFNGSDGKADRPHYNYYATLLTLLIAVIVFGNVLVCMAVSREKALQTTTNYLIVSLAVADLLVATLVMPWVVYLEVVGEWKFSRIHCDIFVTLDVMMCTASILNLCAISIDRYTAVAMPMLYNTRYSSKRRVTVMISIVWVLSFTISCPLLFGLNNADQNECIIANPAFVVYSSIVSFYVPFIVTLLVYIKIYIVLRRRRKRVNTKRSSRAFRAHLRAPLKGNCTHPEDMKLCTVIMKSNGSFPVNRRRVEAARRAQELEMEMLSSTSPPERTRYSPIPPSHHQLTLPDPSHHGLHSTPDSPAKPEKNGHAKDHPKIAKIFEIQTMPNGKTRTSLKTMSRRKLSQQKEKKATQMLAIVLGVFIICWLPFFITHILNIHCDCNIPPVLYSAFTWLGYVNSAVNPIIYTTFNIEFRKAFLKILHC

[28] = target: 5-hydroxytryptamine receptor 2A (Homo sapiens) (UniProt P28223); experiment: Inhibition of human 5-HT2A receptor at 1 uM relative to control
5-hydroxytryptamine receptor 2A (Homo sapiens), sequence (P28223 whole entry): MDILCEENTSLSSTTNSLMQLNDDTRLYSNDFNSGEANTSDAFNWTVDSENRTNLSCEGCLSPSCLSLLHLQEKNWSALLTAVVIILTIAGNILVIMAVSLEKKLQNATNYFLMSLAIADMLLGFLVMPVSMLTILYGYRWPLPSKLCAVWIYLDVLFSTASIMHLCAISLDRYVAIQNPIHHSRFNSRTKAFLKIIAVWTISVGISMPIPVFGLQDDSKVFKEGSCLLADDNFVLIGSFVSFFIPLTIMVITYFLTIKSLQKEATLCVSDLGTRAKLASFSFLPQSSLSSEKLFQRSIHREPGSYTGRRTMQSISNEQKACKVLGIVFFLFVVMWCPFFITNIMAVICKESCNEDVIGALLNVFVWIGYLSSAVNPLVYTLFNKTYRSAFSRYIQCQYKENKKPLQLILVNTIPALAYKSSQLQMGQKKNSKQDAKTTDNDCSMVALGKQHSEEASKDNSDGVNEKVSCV

[29] = target: 5-hydroxytryptamine receptor 6 (Homo sapiens) (UniProt P50406); experiment: Inhibition of human 5-HT6 receptor at 1 uM relative to control
5-hydroxytryptamine receptor 6 (Homo sapiens), sequence (P50406 whole entry): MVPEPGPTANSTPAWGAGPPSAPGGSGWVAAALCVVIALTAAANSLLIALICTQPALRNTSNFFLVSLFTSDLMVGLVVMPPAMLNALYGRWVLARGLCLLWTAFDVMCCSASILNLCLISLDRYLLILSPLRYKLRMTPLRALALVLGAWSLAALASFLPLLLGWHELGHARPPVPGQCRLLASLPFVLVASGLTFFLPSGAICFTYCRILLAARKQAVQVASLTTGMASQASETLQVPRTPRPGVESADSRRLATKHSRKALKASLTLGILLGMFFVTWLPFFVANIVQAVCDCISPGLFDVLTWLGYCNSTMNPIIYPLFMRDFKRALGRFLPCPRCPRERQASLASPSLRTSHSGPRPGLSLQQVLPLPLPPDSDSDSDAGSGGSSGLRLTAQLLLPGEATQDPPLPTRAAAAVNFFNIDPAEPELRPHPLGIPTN

[30] = target: 5-hydroxytryptamine receptor 7 (Homo sapiens) (UniProt P34969); experiment: Inhibition of human 5-HT7 receptor at 1 uM relative to control
5-hydroxytryptamine receptor 7 (Homo sapiens), sequence (P34969 whole entry): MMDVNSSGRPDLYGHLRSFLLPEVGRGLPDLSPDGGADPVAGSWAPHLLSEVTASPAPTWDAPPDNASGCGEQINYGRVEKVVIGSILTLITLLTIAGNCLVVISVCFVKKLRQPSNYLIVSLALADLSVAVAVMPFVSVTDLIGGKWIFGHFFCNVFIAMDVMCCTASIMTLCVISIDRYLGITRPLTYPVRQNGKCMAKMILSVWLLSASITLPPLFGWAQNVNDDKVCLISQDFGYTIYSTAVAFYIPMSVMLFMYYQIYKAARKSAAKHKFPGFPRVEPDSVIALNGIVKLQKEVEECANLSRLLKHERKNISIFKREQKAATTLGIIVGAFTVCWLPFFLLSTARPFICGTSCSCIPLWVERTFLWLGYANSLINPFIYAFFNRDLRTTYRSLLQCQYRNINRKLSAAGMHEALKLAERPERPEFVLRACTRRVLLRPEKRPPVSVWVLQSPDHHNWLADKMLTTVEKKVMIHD

T1 sequence (P35367 whole entry): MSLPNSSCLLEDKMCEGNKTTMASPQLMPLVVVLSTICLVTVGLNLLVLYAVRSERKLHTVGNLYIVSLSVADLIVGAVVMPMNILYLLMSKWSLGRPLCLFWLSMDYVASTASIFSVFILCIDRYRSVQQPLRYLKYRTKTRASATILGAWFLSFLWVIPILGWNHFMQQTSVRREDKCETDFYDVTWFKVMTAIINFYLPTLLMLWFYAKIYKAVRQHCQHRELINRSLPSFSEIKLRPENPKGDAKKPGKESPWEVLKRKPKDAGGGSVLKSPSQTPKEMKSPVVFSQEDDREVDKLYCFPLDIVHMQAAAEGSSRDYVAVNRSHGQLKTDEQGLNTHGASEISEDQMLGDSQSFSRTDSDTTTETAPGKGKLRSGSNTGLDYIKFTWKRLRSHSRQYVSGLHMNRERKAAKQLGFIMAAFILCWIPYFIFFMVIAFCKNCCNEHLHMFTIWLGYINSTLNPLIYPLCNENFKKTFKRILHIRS

Kb [1]	Ki [2]	Ki [3]	Ki [4]	logD [5]	Structure (SMILES)	IC50 [6]	other results
				3.5	COCCCC(=O)NCCN1CCC[C@@H]1Cn1nc(Cc2ccc(Cl)cc2)c2ccccc2c1=O.O=C(O)C(F)(F)F		Time [7]: <48 h; half-life [8]: 30 min; half-life [9]: 12 min; Vdss [10]: 0.7 L/kg; Vdss [11]: 1.1 L/kg; Drug uptake [12]: 121 ng/g; Kp at 5 min [13]: 0.18
				2.3	CN1CCCC(n2nc(Cc3ccc(Cl)cc3)c3ccccc3c2=O)CC1 (stereo unspecified) [AZELASTINE]		bioavailability [14]: 40%
0.631 nM	0.794 nM	31.6 nM	79.4 nM	3.7	CCCC(=O)NCCN1CCC[C@@H]1Cn1nc(Cc2ccc(Cl)cc2)c2ccccc2c1=O	63.1 nM	
0.251 nM	0.631 nM	15.8 nM	15.8 nM	3.4	CCC(=O)NCCN1CCC[C@@H]1Cn1nc(Cc2ccc(Cl)cc2)c2ccccc2c1=O	200 nM	
0.132 nM	3.98 nM	3.98 nM	63.1 nM	3.2	CC(C)C(=O)NCCN1CCC[C@@H]1Cn1nc(Cc2ccc(Cl)cc2)c2ccccc2c1=O	398 nM	
0.1 nM	3.16 nM	31.6 nM	126 nM	3.5	COCCCC(=O)N(C)CCN1CCC[C@@H]1Cn1nc(Cc2ccc(Cl)cc2)c2ccccc2c1=O	398 nM	

Second part, the molecule before the results:

Structure (SMILES)	Kb [1]	Ki [2]	Ki [3]	Ki [4]	logD [5]	IC50 [6]	other results
COCCNC(=O)CCCN1CCC[C@@H]1Cn1nc(Cc2ccc(Cl)cc2)c2ccccc2c1=O	0.501 nM	0.794 nM	6.31 nM	10 nM	2.5	39.8 nM	
COCC(=O)NCCN1CCC[C@@H]1Cn1nc(Cc2ccc(Cl)cc2)c2ccccc2c1=O	0.2 nM	1.26 nM	50.1 nM	31.6 nM	3.1	200 nM	
COCCC(=O)NCCN1CCC[C@@H]1Cn1nc(Cc2ccc(Cl)cc2)c2ccccc2c1=O	0.501 nM	0.794 nM	7.94 nM	63.1 nM	3.2	398 nM	
COCCCC(=O)NCCN1CCC[C@@H]1Cn1nc(Cc2ccc(Cl)cc2)c2ccccc2c1=O.Cl							Time [7]: <48 h; Drug metabolism [15]: Metabolite_Detected; CLint scaled [16]: > 50 mL/min/g; Drug metabolism [17]: 12 mL/min/g; Drug metabolism [18]: 25 mL/min/g; Drug metabolism [19]: 50 mL/min/g; Drug metabolism [20]: 50 mL/min/g; Fa [21]: 3%; bioavailability [22]: < 3%; dose excreted [23]: < 3%; dose excreted [24]: < 3%
O=C(NCCN1CCC[C@@H]1Cn1nc(Cc2ccc(Cl)cc2)c2ccccc2c1=O)C1CCOCC1	0.794 nM	10 nM	200 nM		3.3	794 nM	
COCCCC(=O)NCCN1CCC[C@@H]1Cn1nc(Cc2ccc(Cl)cc2)c2ccccc2c1=O							Activity [25]: Active; inhibition [26]: > 50%; inhibition [27]: > 50%; inhibition [28]: > 50%; inhibition [29]: > 50%; inhibition [30]: > 50%
CCCNC(=O)CCCN1CCC[C@@H]1Cn1nc(Cc2ccc(Cl)cc2)c2ccccc2c1=O	0.158 nM	5.01 nM	10 nM	31.6 nM	3.3	1.58 nM	
O=C(NCCN1CCC[C@@H]1Cn1nc(Cc2ccc(Cl)cc2)c2ccccc2c1=O)C1CCCC1	0.316 nM	3.98 nM	79.4 nM	79.4 nM	3.9	50.1 nM	
